A selection: hits, their analogues and other compounds. The true share with any hit is near 3.5%.
RGS4 pot – RGS4 potentiators or activators, primary screen, cell-based, HEK293 M3R inducible RGS4, calcium flux | carbachol calcium flux Fluo4; hits give low values | B-score at 10 µM | actives 0.92% (n = 310,000);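 active = B-score of the integrated calcium signal more than 4 SD below the library mean, with starting fluorescence not abnormally high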;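 also: negative B-score means reduced calcium response which marks RGS4 activation or potentiation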
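test system = HEK293 cells with stable M3R and inducible RGS4 | schedule = recording 10 s baseline at 1 Hz, 100 s post-agonist | technique = Fluo4-AM (2 µM) calcium-flux fluorescence, kinetic read | measure = Agonist-evoked peak-minus-minimum fluorescence over baseline, integrated ratio, B score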
RGS4 block – RGS4 inhibitors, primary screen, cell-based, HEK293 M3R inducible RGS4, calcium flux | Regulator of G-protein signaling 4 (Homo sapiens), P49798 | Fluo-4 calcium flux; hits give high values; triggered by carbachol at its EC20 | B-score at 10 µM | actives 0.45% (n = 310,000) | AID 463165, 2010;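 active = B-score, a plate-corrected calcium signal, over three deviations above library mean, with baseline fluorescence within five deviations of library mean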;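 also: RGS4 expression induced by doxycycline in cells with stable M3 receptor; B-score is computed from the integrated fluorescence ratio over baseline after carbachol; higher B-score means a larger calcium signal and so more RGS4 inhibition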
Target sequence (P49798 whole entry, looked up): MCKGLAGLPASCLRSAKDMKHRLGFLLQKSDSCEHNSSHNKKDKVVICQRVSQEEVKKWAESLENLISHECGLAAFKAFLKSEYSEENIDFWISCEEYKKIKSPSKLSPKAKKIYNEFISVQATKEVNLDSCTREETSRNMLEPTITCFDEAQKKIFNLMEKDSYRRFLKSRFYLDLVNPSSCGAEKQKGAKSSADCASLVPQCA
MrgX1 antagonist – antagonists of human MrgX1 receptor, primary screen, HEK293 cells, Fluo-4 calcium flux. actives 1.3% (n = 310,000). B-score at 10 µM. AID 588676, 2011. BAM8-22 antagonism; hits give low values;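 active = calcium-response B-score plate-corrected more than 3 library SD below zero, starting fluorescence within 5 deviations, no agonist response on first addition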;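 also: peak minus trough fluorescence over baseline after final BAM8-22 challenge near maximal dose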
Target sequence (Q96LB2 whole entry, looked up): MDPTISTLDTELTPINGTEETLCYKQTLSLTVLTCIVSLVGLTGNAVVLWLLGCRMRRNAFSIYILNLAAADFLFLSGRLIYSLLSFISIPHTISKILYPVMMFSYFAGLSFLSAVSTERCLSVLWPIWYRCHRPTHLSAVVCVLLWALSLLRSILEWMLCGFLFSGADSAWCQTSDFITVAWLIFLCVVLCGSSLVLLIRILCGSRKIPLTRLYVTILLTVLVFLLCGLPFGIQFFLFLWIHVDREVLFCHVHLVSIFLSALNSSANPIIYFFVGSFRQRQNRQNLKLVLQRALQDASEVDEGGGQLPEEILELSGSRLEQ
MrgX1 allo act – positive allosteric modulators of MrgX1, primary screen, HEK293 cells, Fluo-4 calcium flux. AID 588675, 2011. actives 0.63% (n = 310,000). B-score at 10 µM. Mas-related G-protein coupled receptor member X1 (Homo sapiens), Q96LB2. FDSS; hits give high values;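 active = plate-corrected calcium response at least 3 library SD above typical, normal starting fluorescence, not activating the receptor alone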;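 also: compound read alongside a low EC10 to EC30 dose of BAM8-22 agonist; peak minus trough fluorescence over baseline measured at the second addition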
MrgX1 agonist – agonists of human MrgX1 receptor, primary screen, HEK293 cells, Fluo-4 calcium flux; Mas-related G-protein coupled receptor member X1 (Homo sapiens), Q96LB2; Fluo-4 calcium fluorescence, agonist mode; hits give high values; B-score at 10 µM; actives 0.44% (n = 310,000);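 active = calcium response B-score plate-corrected fluorescence ratio at least 3 library SD, with starting fluorescence B-score inside 5 SD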
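Test system: HEK293 cells stably expressing human MrgX1 receptor; amount: 15,000 cells per well; doses: compound delivered in addition one of three; times: overnight plating before 1 h dye loading; detection: Fluo-4 NW calcium-flux fluorescence, kinetic read; read-out basis: B-scored fluorescence response ratio; controls: positive and negative controls per plate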
RGS4 act valid – reduced carbachol calcium response, RGS4-induced M3R cells, confirmation, RGS4 activator project, cell-based, HEK293 M3R/RGS4 inducible, calcium flux, duplicate | shares compounds with RGS4 pot | carbachol calcium flux Fluo4 | inhibition, % at 10 µM | actives 89% (n = 1,100);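 active = inhibition above 3 SD of the buffer control wells, cut at about 41% in these data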;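 also: signal is the integrated peak-minus-minimum Fluo4 fluorescence over baseline ratio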
M3R Ca counter – counter-screen for RGS4 activators: effect in non-induced cells; HEK293 M3R non-induced RGS4, Fluo4 calcium flux; after carbachol challenge at its EC90; actives 82% (n = 1,100); shares compounds with RGS4 pot; AID 602283; inhibition, % at 10 µM;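 active = inhibition exceeding 3 SD of buffer-only control wells, cut at about 26% in these data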;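 also: percent drop in integrated peak-minus-baseline over baseline Fluo4 ratio after carbachol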
RGS4 inh valid – enhanced carbachol calcium response, M3R/RGS4 cells, RGS4 inhibitor project, cell-based, validation screen, HEK293 M3R/RGS4, calcium flux. calcium response, % at 10 µM. actives 65% (n = 1,700). shares compounds with RGS4 block. carbachol calcium Fluo-4 fluorescence; carbachol added at its EC20; 0 = buffer wells, 100 = carbachol control;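 active = duplicate-averaged calcium response above the buffer-only control mean plus 5 SD of those controls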;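 also: integrated fluorescence ratio F max minus min over baseline F0; higher response in RGS4-induced cells means RGS4 inhibition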
RGS4 uninduced – carbachol calcium response in non-induced M3R cells, confirmation, counter-screen for RGS4 inhibitor project, cell-based, HEK293 M3R; shares compounds with RGS4 block; carbachol calcium Fluo-4; submaximal (EC20) carbachol stimulus; buffer wells 0%, carbachol control wells 100%; activity (percent), % at 10 µM; actives 20% (n = 1,900); call rule not given here;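 also: RGS4 induction absent so cells express M3R without RGS4; higher means more calcium signal and flags a non-specific hit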
M3R basal Ca ctr – second counter-screen for RGS4 inhibitors: non-induced cells without carbachol; shares compounds with RGS4 block; HEK293 M3R/RGS4 non-induced, Fluo-4 calcium, no carbachol; normalised: buffer wells 0%, carbachol wells 100%; calcium response (agonist-mode artifact), % at 10 µM; actives 22% (n = 1,900);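 active = duplicate-averaged calcium rise in uninduced cells above buffer wells' mean plus 5 SD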
MrgX1 PAM conf – MrgX1 positive allosteric modulators, duplicate retest, confirmation, HEK293 cells, Fluo-4 calcium flux. actives 13% (n = 1,200). shares compounds with MrgX1 allo act. Fluo-4 calcium fluorescence, FDSS. activation (ratio percentage), % at 10 µM;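 active = ratio at least 3 SD above the weak peptide control, stable starting fluorescence, no direct agonism earlier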;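 also: compound followed by low BAM8-22 agonist challenge near EC20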
HEK293 Ca flux – nonspecific calcium signal in parental HEK293, confirmation, counter-screen for MrgX1 antagonist project, parental HEK293 cells, Fluo-4 calcium flux | shares compounds with MrgX1 antagonist | Fluo-4 calcium fluorescence, FDSS | fluorescence ratio F(max-min)/F0 at 10 µM | actives 2% (n = 4,000) | AID 624111, 2012;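 active = duplicate-averaged calcium fluorescence ratio at least three times the standard deviation of buffer wells, a nonspecific response in parental cells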
HEK293 Ca counter – calcium response in parental HEK293 cells, primary screen, counter-screen for MrgX1 allosteric activator project, cell-based, Fluo-4 calcium flux, duplicate; shares compounds with MrgX1 antagonist; Fluo-4 fluorescence ratio; hits give high values; fluorescence ratio F(max-min)/F0 at 10 µM; actives 0.4% (n = 4,000);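 active = calcium fluorescence ratio, averaged over duplicates, at least 3 SD of the buffer-well ratio, meaning a nonspecific response in receptor-free cells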;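 also: untransfected parental HEK293 lacking MrgX1 used as counterscreen for MrgX1 allosteric activators; fluorescence change taken during the second addition on a kinetic imager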
HEK293 Ca cntr2 – calcium response in parental HEK293 cells, primary screen, counter-screen for MrgX1 agonist project, cell-based, Fluo-4 calcium flux, duplicate, agonist mode. shares compounds with MrgX1 antagonist. Fluo-4 calcium fluorescence (FDSS); hits give high values. fluorescence ratio F(max-min)/F0 at 10 µM. actives 8.7% (n = 4,000);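 active = calcium fluorescence ratio at least three times the spread of buffer wells, meaning a non-specific response in parental cells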
The depositor's hits bear a star.

How did O=C(CSc1nc2ccccc2c2c1CCCC2)N1CCOCC1 do in these assays?
RGS4 pot: -9.3*; RGS4 block: inactive; MrgX1 antagonist: inactive; MrgX1 allo act: 19*; MrgX1 agonist: inactive; RGS4 act valid: 92*; M3R Ca counter: 92*; MrgX1 PAM conf: inactive; HEK293 Ca flux: inactive; HEK293 Ca counter: inactive; HEK293 Ca cntr2: inactive

How did CCCNC(C)C(=O)Nc1ccccc1C (configuration not stated) do in these assays?
RGS4 pot: inactive; RGS4 block: 4.8*; MrgX1 antagonist: inactive; MrgX1 allo act: inactive; MrgX1 agonist: inactive; RGS4 inh valid: 6.5%*; RGS4 uninduced: inactive; M3R basal Ca ctr: inactive

What do the screens show for `COc1cc2c(cc1OC)-c1cc(Nc3ccccc3)nc(=O)n1CC2`?
RGS4 pot: inactive; RGS4 block: inactive; MrgX1 antagonist: inactive; MrgX1 allo act: inactive; MrgX1 agonist: inactive; RGS4 uninduced: inactive; M3R basal Ca ctr: 93%*

What do the screens show for `O=C(NCc1nnc(SCC(=O)N2CCCC2)o1)c1c(F)cccc1F`?
RGS4 pot: inactive; RGS4 block: inactive; MrgX1 antagonist: inactive; MrgX1 allo act: inactive; MrgX1 agonist: inactive

How did N#Cc1c(-c2c(Cl)cccc2Cl)noc1/C=C/Nc1ccc(C(=O)O)cc1 do in these assays?
RGS4 pot: inactive; RGS4 block: 5.4*; MrgX1 antagonist: inactive; MrgX1 allo act: 12*; MrgX1 agonist: inactive; RGS4 inh valid: 18%*; RGS4 uninduced: inactive; M3R basal Ca ctr: inactive; MrgX1 PAM conf: inactive; HEK293 Ca flux: inactive; HEK293 Ca counter: inactive; HEK293 Ca cntr2: inactive

How did Cc1noc(/C=C/c2ccccn2)c1[N+](=O)[O-] do in these assays?
RGS4 pot: inactive; RGS4 block: 6.8*; MrgX1 antagonist: inactive; MrgX1 allo act: inactive; MrgX1 agonist: inactive; RGS4 inh valid: 27%*; RGS4 uninduced: 30%*; M3R basal Ca ctr: inactive

How did O=C(OCn1ncc(Br)c(Br)c1=O)c1ccc(F)cc1 do in these assays?
RGS4 pot: inactive; RGS4 block: 13*; MrgX1 antagonist: inactive; MrgX1 allo act: inactive; MrgX1 agonist: inactive; RGS4 inh valid: 24%*; RGS4 uninduced: inactive; M3R basal Ca ctr: inactive

How did CC1=NN(Cc2ccccc2)C(=O)C1C(c1ccccc1)C(C#N)C#N (configuration not stated) do in these assays?
RGS4 pot: inactive; RGS4 block: inactive; MrgX1 antagonist: inactive; MrgX1 allo act: inactive; MrgX1 agonist: inactive; RGS4 inh valid: inactive; RGS4 uninduced: inactive; M3R basal Ca ctr: inactive

What do the screens show for `COc1ccc(CN2C(=O)c3cccnc3C2=O)cc1S(=O)(=O)N(C)Cc1ccco1`?
RGS4 pot: inactive; RGS4 block: inactive; MrgX1 antagonist: inactive; MrgX1 allo act: inactive; MrgX1 agonist: inactive

Results for O=[N+]([O-])c1c(Nc2ccccn2)cc(Cl)c2nonc12 ?
RGS4 pot: inactive; RGS4 block: 10*; MrgX1 antagonist: -4.7*; MrgX1 allo act: inactive; MrgX1 agonist: inactive; RGS4 inh valid: 54%*; RGS4 uninduced: inactive; M3R basal Ca ctr: 8.0%*

How did CCOC(=O)C1=C(CN2CCN(C(=O)c3ccco3)CC2)NC(=O)NC1c1ccc(Cl)cc1 (configuration not stated) do in these assays?
RGS4 pot: inactive; RGS4 block: inactive; MrgX1 antagonist: inactive; MrgX1 allo act: inactive; MrgX1 agonist: inactive

How did CCSc1n[nH]c2nc3c(c(=O)n12)C1(CCCC1)Cc1ccccc1-3 do in these assays?
RGS4 pot: inactive; RGS4 block: inactive; MrgX1 antagonist: inactive; MrgX1 allo act: inactive; MrgX1 agonist: inactive; RGS4 uninduced: inactive; M3R basal Ca ctr: inactive

What do the screens show for `Nc1ncnc2c1ncn2C1OC(CO)C(O)C1O` (configuration not stated)?
RGS4 pot: inactive; RGS4 block: 9.4*; MrgX1 antagonist: inactive; MrgX1 allo act: 9.4*; MrgX1 agonist: inactive; RGS4 inh valid: 41%*; RGS4 uninduced: 71%*; M3R basal Ca ctr: inactive; MrgX1 PAM conf: inactive; HEK293 Ca flux: inactive; HEK293 Ca counter: inactive; HEK293 Ca cntr2: inactive

Results for COc1ccc(S(=O)(=O)N(C)c2ccc(C(=O)Nc3ccccc3C(=O)N3CCOCC3)cc2)cc1OC ?
RGS4 pot: inactive; RGS4 block: inactive; MrgX1 antagonist: inactive; MrgX1 allo act: inactive; MrgX1 agonist: inactive

Assay outcomes from PubChem BioAssay.
